# From PubChem BioAssay
# CAL PDZ FP-1: CAL PDZ peptide-binding inhibitors, primary screen, biochemical, fluorescence polarization, Cer-tagged CAL PDZ, HTS. inhibition, % at 20 µM. 330,000 compounds, 0.02% hits. AID 504414, 2011. Golgi-associated PDZ and coiled-coil motif-containing protein (Homo sapiens), Q9HD26. purified CAL PDZ, TMR-peptide fluorescence polarization, 1 h;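 active means highest replicate inhibition of at least 40%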;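 further: plate controls were DMSO neutral control wells for no effect and unlabeled competitor peptide control wells for full effect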
#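 Read-out basis: mP drop reported as inhibition | Assay system: Tagged CAL PDZ protein CerCALP, purified | Benchmarks: Unlabelled peptide for full inhibition, DMSO wells as neutral | Schedule: 1 h incubation at room temperature before polarization reading | Buffer or medium: Sodium phosphate/NaCl buffer pH 7.4 with TCEP, IgG, Thesit | Doses: Single point, 20 µM | Measured by: Fluorescence polarization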
# Rtt109 HAT inh: inhibitors of C. albicans Rtt109/Vps75 HAT, primary screen, biochemical, ThioGlo CoA-SH fluorescence, plate reader; purified Rtt109/Vps75, 4 h; inhibition, % at 34.9 µM; 330,000 compounds, 0.16% hits;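 active means inhibition of at least 50% in every replicate; inconclusive means best replicate reaches 50% inhibition but some replicates fall short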
# Target sequence (Q5AAJ8 whole entry, looked up): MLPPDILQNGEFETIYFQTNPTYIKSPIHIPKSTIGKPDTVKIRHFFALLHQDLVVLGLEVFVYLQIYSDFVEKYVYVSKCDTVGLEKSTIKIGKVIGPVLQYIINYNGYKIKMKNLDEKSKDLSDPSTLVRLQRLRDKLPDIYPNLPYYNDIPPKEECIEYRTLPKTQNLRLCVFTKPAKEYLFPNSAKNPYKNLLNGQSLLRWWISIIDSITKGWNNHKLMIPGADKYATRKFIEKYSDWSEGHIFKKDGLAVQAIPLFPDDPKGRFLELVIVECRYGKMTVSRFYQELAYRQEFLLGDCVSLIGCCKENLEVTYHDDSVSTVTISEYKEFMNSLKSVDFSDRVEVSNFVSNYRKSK
# CAL PDZ FP-2: untagged CAL PDZ binding inhibitors, primary screen, biochemical, fluorescence polarization, HTS. Golgi-associated PDZ and coiled-coil motif-containing protein (Homo sapiens), Q9HD26. purified CAL PDZ, TMR-peptide fluorescence polarization, 1 h. 300,000 compounds, 0.92% hits. inhibition, % at 24.9 µM;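 active means mean inhibition of at least 30% with at least half of replicates also reaching 30%; inconclusive means no clear call, values can overlap the other calls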;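 further: 0% = DMSO neutral control and 100% = excess unlabeled competitor peptide PRC23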
# ALR inh: inhibitors of human ALR sulfhydryl oxidase, primary screen, biochemical, H2O2 detection, HRP-luminol luminescence, single point | FAD-linked sulfhydryl oxidase ALR (Homo sapiens), P55789 | purified ALR, DTT oxidation | inhibition, % (test concentration not listed) | 290,000 compounds, 3.8% hits | AID 485317, 2010;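 active means mean replicate inhibition above about 79%, with every replicate also reaching it, limit read from the data; inconclusive means only one of the two criteria met; inactive means mean below limit and not every replicate reaching it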
# Target sequence (P55789 whole entry, looked up): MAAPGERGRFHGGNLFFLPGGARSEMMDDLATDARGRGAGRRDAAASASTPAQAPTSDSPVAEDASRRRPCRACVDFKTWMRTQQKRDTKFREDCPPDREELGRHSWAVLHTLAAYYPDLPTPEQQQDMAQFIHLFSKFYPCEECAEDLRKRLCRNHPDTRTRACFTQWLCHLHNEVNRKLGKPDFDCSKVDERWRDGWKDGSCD
# DYRK1A inh: rat Dyrk1A kinase inhibitors, primary screen, biochemical, single point, plate reader; Dual specificity tyrosine-phosphorylation-regulated kinase 1A (Rattus norvegicus), Q63470; ADP-Glo luminescence, NFATc1 peptide; inhibition, % at 12.5 µM; 310,000 compounds, 0.43% hits; in the data active means inhibition above about 50%;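 further: plate controls were vehicle with enzyme for no effect and no enzyme for full effect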
# The depositor's hits bear a star; ? = inconclusive; . = not tested or not shown; ! = not active in a repeat. Only some compounds are listed: those with a hit (about 4.3% of all), similar ones and a draw of the others.
SMILES,CAL PDZ FP-1,Rtt109 HAT inh,CAL PDZ FP-2,ALR inh,DYRK1A inh
O=C(NCC(c1ccco1)N1CCc2ccccc21)c1ccccc1 (centres undefined),0,1,2,96*,-5
CCc1nnc(NC(=O)CSc2nc3c(c(=O)n2C)SC(C)C3)s1 (centres undefined),-1,5,.,-28,-3
CCN1CCN(C(=O)C2CCN(S(=O)(=O)c3cccc4cccnc34)CC2)CC1,0,-4,-2,98*,-6
N#C/C(=N/Nc1ccc([N+](=O)[O-])cc1)C(=N)N1CCCCC1,0,5,-1,.,9
CCOC(=O)c1c(-c2ccc(C)cc2)csc1NC(=O)CCN1CCOCC1,-1,13,4,92*,0
O=c1/c(=C\c2cccn2-c2ccccc2)sc2nc3ccccc3n12,-3,-10,2,.,-6
COc1ccc(-c2nc(CN3CCC(C(=O)NCC4CCCO4)CC3)c(C)o2)cc1OC (centres undefined),-4,7,-2,-10,-4
Clc1ccccc1-c1nc(/C=N/N2CCOCC2)c2ccccn12,-3,16,-6,.,0
Cc1ccc(NC(=O)CSc2nc(NS(=O)(=O)c3ccc(C)cc3)cc(=O)[nH]2)cc1,-1,15,0,98*,-3
COc1ccc(NC(=O)CN(C)C(=O)c2c(C)nn(Cc3ccc(C)cc3)c2Cl)cc1,0,6,.,8,0
Cc1nn(Cc2ccccc2)c(N)c1-c1ccccc1,0,-2,.,97*,4
O=C(NC(=S)NC1CCN(Cc2ccccc2)CC1)c1ccc(F)cc1,-1,10,-1,.,8
CCC1CCc2sc(C(=O)N(C)CC(=O)Nc3ccc(N4CCOCC4)cc3)cc2C1 (centres undefined),-1,0,-3,5,-6
N#C/C(=C\c1ccc(O)c(O)c1)S(=O)(=O)c1ccccc1,0,7,-4,99*,2
COc1ccc(Cl)c2sc(N(CCN(C)C)C(=O)c3ccc4c(c3)OCCO4)nc12,-5,5,-7,-5,15
CN(CC(=O)Nc1cccc(F)c1)C(=O)C1(c2ccccc2)CC1,-4,4,-7,-3,3
COc1c2c(cc3oc(=O)ccc13)OC(C)(C)C=C2,0,1,-1,-15,40
O=c1[nH]c2ccc(S(=O)(=O)Nc3ccccc3O)cc2[nH]1,0,2,.,93*,5
Cc1cccc(N2CCN(C(=O)C(C)C)CC2)c1C,0,4,.,2,10
Cc1ccc(S(=O)(=O)Nc2cc(Cl)c(O)cc2C)cc1,-1,7,-1,.,23
O=C(CS(=O)c1ccccc1[N+](=O)[O-])Oc1ccc(Br)cc1 (centres undefined),0,10,-2,78*,0
NC(=O)c1cc(Br)cc(C2CCCCC2)c1O,-1,6,-1,92*,5
CSc1ccccc1NC(=O)CN(C)CC(=O)Nc1ccc(S(=O)(=O)N2CCCC2)cc1,0,6,48*,-1,.
C[C@@H]1O[C@@H](O[C@H]2[C@H](O)[C@@H](O)[C@H](Oc3c(-c4ccc(O)cc4)oc4cc(O)cc(O)c4c3=O)O[C@@H]2CO)[C@H](O)[C@H](O)[C@H]1O,-2,6,5,13,6
CSC(=O)CC(=O)NC(=O)c1ccccc1,0,8,-1,97*,4
SMILES,CAL PDZ FP-1,Rtt109 HAT inh,CAL PDZ FP-2,ALR inh,DYRK1A inh
Cc1ccc(-n2nc(-c3ccc(OC(F)(F)F)cc3)cc2N)cc1C,.,.,.,0,.
O=S(=O)(Nc1cccc2c1CCCC2)c1ccc(Cl)cc1,0,-7,-5,84*,1
O=C(NCC1CCCCC1)c1cccc(Br)c1,-2,-11,-4,3,-8
COc1cc(C(=O)O)c2c(c1C)OC(=O)c1c(C)cc(O)c(C=O)c1O2,-8,-1,-18,99*,4
CCCc1nc(SCC(=O)c2ccc(F)cc2)c2ccccc2n1,-2,-13,-6,99*,0
CCCCCCCCCCOC(=O)Cn1c(COc2ccc(OC)cc2)[n+](C)c2ccccc21,0,84*!,-4,-23,7
CC[C@@]1(c2cccc(C)c2)C(=O)N(C(=O)OC)N1C(=O)OC,0,3,-3,83*,8
CCCCNC(=S)Nc1ccc(SC(F)F)cc1,-1,8,-2,98*,.
Oc1ccc(/C=C/c2cc(O)cc(O)c2)cc1,2,10,-1,79*,46
C=CCN(CC=C)S(=O)(=O)c1ccc2nc(NC(=O)C3CCCO3)sc2c1 (centres undefined),-2,?,-2,69,6
COc1ccc([N+](=O)[O-])cc1NC(=O)CSc1nc(C)cc(C)n1,-1,-1,4,.,0
COCC(C)n1c(C)cc(C(=O)CSc2ncccn2)c1C (centres undefined),0,-5,-3,-4,.
Cc1cccc(NC(=S)N(CCN2CCOCC2)Cc2ccccc2F)c1,0,-8,12,-2,-2
Cc1cccc2sc(NC(=O)C3c4ccccc4Oc4ccccc43)nc12,.,2,8,-6,2
O=C(Nc1scc(-c2ccc(F)cc2)c1C(=O)O)c1ccco1,-1,0,-4,88*,11
CSc1nc(O)c(C(c2ccc(C)cc2)c2c(O)nc(SC)[nH]c2=O)c(=O)[nH]1,-1,4,-2,89*,1
COc1ccc(C2=NN(S(=O)(=O)c3ccccc3)C(c3ccccc3)C2)cc1 (centres undefined),-2,-1,1,-4,0
O=C(CNC(=O)c1ccccc1C(F)(F)F)N/N=C/c1cccs1,-1,-8,0,-4,-4
CC1CCN(CC(=O)N2c3ccccc3CCc3ccccc32)CC1,-1,-7,.,84*,-1
